Measurements of several laboratories.

| SMILES | tested on | test | test system | setting | measurement | value |
| --- | --- | --- | --- | --- | --- | --- |
| CO[C@H]1/C=C/O[C@@]2(C)Oc3c(C)c(O)c4c(O)c(c(/C=N/N5CCN(C)CC5)c(O)c4c3C2=O)NC(=O)/C(C)=C\C=C\[C@H](C)[C@H](O)[C@@H](C)[C@@H](O)[C@@H](C)[C@H](OC(C)=O)[C@@H]1C | Mycobacterium avium | microbial growth |  | 6 days | MIC | < 0.78 µM |
| O=C(NC1CCC(CN2CCC(c3c[nH]c4ccccc34)CC2)CC1)c1cn(Cc2ccccc2)c2ccccc12 (stereo not shown) | HEK293 | cell growth or viability |  |  | IC50 | > 10 µM |
| CO[C@H]1/C=C/O[C@@]2(C)Oc3c(C)c(O)c4c(O)c(c(/C=N/N5CCN(C)CC5)c(O)c4c3C2=O)NC(=O)/C(C)=C\C=C\[C@H](C)[C@H](O)[C@@H](C)[C@@H](O)[C@@H](C)[C@H](OC(C)=O)[C@@H]1C | Mycobacterium avium | microbial growth | ATCC25291 |  | MIC | 3.1 µg/mL |
| CNCCCN(C)C(=O)Oc1c(Br)c(C)nc(C)c1-c1ccc(Oc2ccc(OC(F)(F)F)cc2)cc1 | HEK293 | cell growth or viability |  |  | IC50 | > 10 µM |
| CO[C@H]1/C=C/O[C@@]2(C)Oc3c(C)c(O)c4c(O)c(c(/C=N/N5CCN(C)CC5)c(O)c4c3C2=O)NC(=O)/C(C)=C\C=C\[C@H](C)[C@H](O)[C@@H](C)[C@@H](O)[C@@H](C)[C@H](OC(C)=O)[C@@H]1C | Mycolicibacterium phlei | microbial growth |  |  | MIC | 0.03 µg/mL |
| O=c1c2ccccc2[se]n1-c1ccccc1 | HEK293 | cell growth or viability, MTT |  | 250 µM, 72 h | inhibition | 64% |
| Cc1cccc2c(CNCC3(N4CCCC4)COC3)c[nH]c12 | T98G | cell growth or viability |  | 30 µM, 48 h | viability | 34.1% |
| Cc1nc(C)c(-c2ccc(Oc3ccc(OC(F)(F)F)cc3)cc2)c(OC(=O)N(CCNC(C)C)C(C)C)c1Br | HEK293 | cell growth or viability |  |  | IC50 | > 10 µM |
| C#C[C@]1(O)CC[C@H]2[C@@H]3CCc4cc(O)ccc4[C@H]3CC[C@@]21C | Vesicular stomatitis virus | viral entry, inhibitor | Vero C1008 | pseudovirus | IC50 | 25 to 70 µM |
| CNCCN(C)C(=O)Oc1c(Br)c(C)nc(C)c1-c1ccc(Oc2ccc(OC(F)(F)F)cc2)cc1 | HEK293 | cell growth or viability |  |  | IC50 | > 10 µM |
| NNC(=O)c1ccncc1 | Mycolicibacterium phlei | microbial growth |  |  | MIC | > 8 µg/mL |
| COC(=O)C1=C(C)NC(C)=C(C(=O)OCCN(C)Cc2ccccc2)C1c1cccc([N+](=O)[O-])c1 (stereo not shown) | Vesicular stomatitis virus | viral entry, inhibitor | Vero C1008 | pseudovirus | IC50 | 25 to 70 µM |
| Cc1ccc2c(CNCC3(N4CCCC4)COC3)c[nH]c2c1 | GBM6 | cell growth or viability |  | 30 µM, 48 h | viability | 60.6% |
